How the values were obtained:
[1] = biological target: T1, Amine oxidase [flavin-containing] B (Bos taurus, UniProt P56560); experiment: Inhibitory activity against Monoamine Oxidase B of Bovine liver in competitive inhibition assay at 25 degree C (pH=7.4)
T1 sequence (P56560 whole entry): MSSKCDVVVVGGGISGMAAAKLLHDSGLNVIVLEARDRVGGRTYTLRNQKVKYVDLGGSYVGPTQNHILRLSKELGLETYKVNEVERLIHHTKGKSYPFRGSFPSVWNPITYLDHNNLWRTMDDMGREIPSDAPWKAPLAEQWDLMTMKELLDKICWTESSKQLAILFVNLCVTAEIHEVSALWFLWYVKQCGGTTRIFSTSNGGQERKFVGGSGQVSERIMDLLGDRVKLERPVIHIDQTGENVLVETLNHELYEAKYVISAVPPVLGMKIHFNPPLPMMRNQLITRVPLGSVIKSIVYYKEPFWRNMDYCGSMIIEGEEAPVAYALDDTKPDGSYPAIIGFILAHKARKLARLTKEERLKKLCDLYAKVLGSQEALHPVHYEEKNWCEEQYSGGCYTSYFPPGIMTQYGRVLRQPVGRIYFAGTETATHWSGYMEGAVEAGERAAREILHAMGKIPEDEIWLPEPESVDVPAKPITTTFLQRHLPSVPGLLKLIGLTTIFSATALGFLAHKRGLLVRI

[2] = biological target: T1, Amine oxidase [flavin-containing] B; experiment: In vitro inhibition of bovine monoamine oxidase B.
Summary of the method: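 Beef liver mitochondrial MAO was purified and assayed spectrophotometrically in 67 mM potassium phosphate, pH 7.2, at 25 °C. MAO (0.002 unit) was run with benzylamine hydrochloride (100, 200, 300 or 400 µM) and inhibitor at various concentrations. Initial rates of benzaldehyde formation were read at 250 nm, four replicates per combination, and competitive Ki was fitted from the initial rates.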

[3] = biological target: T1, Amine oxidase [flavin-containing] B; experiment: Kinetic parameter for the time dependent inhibition of Bovine liver Monoamine Oxidase B at 25 degrees C (pH= 7.4).; settings: cattle; for kinact: read-out: k2 (converted)
Summary of the method: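 Purified beef liver mitochondrial MAO (0.02 unit) was preincubated at 25 °C in 50 mM potassium phosphate, pH 7.4, with allenic amine (1 µM-10 mM). Aliquots taken over time were assayed in duplicate for residual activity against benzylamine at 250 nm. kobsd came from nonlinear fit to E = E0 exp(-kobsd t) + E∞, and k2 and Ki by Kitz-Wilson analysis. For slow inactivators, k2 came from kobsd at one concentration plus a separately measured competitive Ki.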

[4] = biological target: T2, Amine oxidase [flavin-containing] B (Rattus norvegicus, UniProt P19643); experiment: Competitive inhibition of Rat liver Monoamine Oxidase B at 37 degree C (pH= 7.4)
T2 sequence (P19643 whole entry): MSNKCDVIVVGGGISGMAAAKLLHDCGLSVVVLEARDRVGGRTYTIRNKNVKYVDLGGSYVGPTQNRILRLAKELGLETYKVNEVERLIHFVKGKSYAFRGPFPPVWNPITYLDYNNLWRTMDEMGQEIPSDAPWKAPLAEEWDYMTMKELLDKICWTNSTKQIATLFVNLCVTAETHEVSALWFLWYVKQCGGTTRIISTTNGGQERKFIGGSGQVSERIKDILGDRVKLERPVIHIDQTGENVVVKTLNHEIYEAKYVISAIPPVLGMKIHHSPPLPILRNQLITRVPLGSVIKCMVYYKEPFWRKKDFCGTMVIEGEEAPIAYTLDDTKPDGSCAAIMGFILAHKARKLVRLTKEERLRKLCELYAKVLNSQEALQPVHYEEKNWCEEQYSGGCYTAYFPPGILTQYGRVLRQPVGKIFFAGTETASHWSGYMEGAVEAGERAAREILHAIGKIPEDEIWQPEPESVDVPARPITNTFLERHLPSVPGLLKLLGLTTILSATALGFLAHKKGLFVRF

Bos taurus = species on record: Bos taurus; experiment: Competitive inhibition of Bovine liver MAO-B at […]; assay type: functional
[5] = biological target: T2, Amine oxidase [flavin-containing] B; experiment: Competitive inhibition of Rat liver Monoamine Oxidase B at 30 degree C (pH= 7.2)

SMILES | Ki [1] [µM] | Ki [2] [µM] | k2 [3] [min⁻¹] | other results
CN[C@@H](C)c1ccccc1 | 1600 | – | – | –
CN[C@H](C)c1ccccc1 | 630 | – | – | –
CC=C=CCN(C)[C@@H](C)c1ccccc1 (mixture of isomers) | – | 2600 | 0.012 | –
CC=C=CCN(C)C (stereo in doubt; 1 (S)) | – | 100 | 0.29 | –
CC=C=CCN(C)[C@H]1CCCc2ccccc21 (stereo in doubt) | – | 150 | 0.0006 | –
CN[C@@H](C)Cc1ccccc1 [METHAMPHETAMINE] | 550 | – | – | Ki [4]: 270 µM
CC=C=CCN(C)Cc1ccccc1.O=C(O)C(=O)O (stereo in doubt; 2 (S)) | – | 820 | 0.16 | –
CC=C=CCN(C)[C@@H]1CCCc2ccccc21 (stereo in doubt) | – | 200 | 0.8 | –
CC=C=CCN(C)C[C@@H](C)c1ccccc1 (mixture of isomers) | – | 690 | – | kinact [3]: 0.000117 s⁻¹
CC=C=CCN(C)[C@H]1CCCc2ccccc21 (mixture of isomers) | – | 150 | 0.012 | –
CN[C@H](C)Cc1ccccc1 | 800 | – | – | Ki [4]: 550 µM
C[C@H](N)c1ccccc1 | 520 | – | – | Ki (Bos taurus): 150 µM
CN[C@@H]1CCCc2ccccc21 | 12 | – | – | –
C[C@H](N)Cc1ccccc1 [DEXTROAMPHETAMINE] | 300 | – | – | Ki [5]: 580 µM; Ki [4]: 160 µM
CC=C=CCN(C)Cc1ccccc1.O=C(O)C(=O)O (stereo in doubt; 2 (R)) | – | 200 | 1 | –
CC=C=CCN(C)[C@H](C)c1ccccc1 (mixture of isomers) | – | 1800 | – | kinact [3]: 0.00733 s⁻¹
CC=C=CCN(C)[C@@H]1CCCc2ccccc21 (mixture of isomers) | – | 250 | 0.13 | –
CC=C=CCN(C)[C@H](C)c1ccccc1 (stereo in doubt) | – | 730 | 0.61 | –
CC=C=CCN(C)CCc1ccccc1 (stereo in doubt; 4 (S)) | – | 650 | 0.13 | –
CC=C=CCN(C)C (stereo in doubt; 1 (R)) | – | 59 | – | kinact [3]: 0.00367 s⁻¹
CC=C=CCN(C)[C@@H](C)c1ccccc1 (stereo in doubt) | – | 1100 | – | kinact [3]: 0.000117 s⁻¹
C[C@@H](N)Cc1ccccc1 [LEVAMFETAMINE] | 380 | – | – | Ki [5]: 760 µM; Ki [4]: 180 µM
CN[C@H]1CCCc2ccccc21 | 1.4 | – | – | –
CC=C=CCN(C)CCc1ccccc1 (stereo in doubt; 4 (R)) | – | 430 | 0.99 | –
C[C@@H](N)c1ccccc1 | – | 190 | – | –
CC=C=CCN(C)C[C@H](C)c1ccccc1 (mixture of isomers) | – | 180 | – | kinact [3]: 0.00015 s⁻¹

Reference: ChEMBL document CHEMBL1124175, “Stereoisomers of allenic amines as inactivators of monoamine oxidase type B. Stereochemical probes of the active site” (J Med Chem, 1988)
